Test results as given in ChEMBL document CHEMBL1146679, “Synthesis and biological evaluation of pyrrolo[2,1-c][1,4]benzodiazepine (PBD) C8 cyclic amine conjugates” (2004).

How the values were obtained:
Nucleic Acid [1] = test: In vitro induced thermal stabilization of duplex DNA melting after incubation with the compound (20 uM) at 37 C for 4 h; format: functional; details: Bos taurus
How it was run: (§1)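 Duplex calf thymus DNA (100 µM in DNAp) mixed with ligand (20 µM), 5:1 molar ratio, in 10 mM NaH2PO4/Na2HPO4 + 1 mM Na2EDTA, pH 7.00 ± 0.01; held at 37 °C for 0, 4 or 18 h before thermal melting; ΔTm relative to DNA alone, ±0.1 °C, at least 3 determinations.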

SK-OV-3 = test: Concentration required to inhibit SKOV-3 cell growth when compared with control after incubation for 96 hr at 37 C; format: functional, cell-based; details: Homo sapiens
How it was run: (§2)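 Human ovarian tumour lines (SKOV-3, A2780, A2780cisR, CH1, CH1cisR) exposed to agent for 96 h at 37 °C; growth compared with PBD-free controls; IC50 taken as concentration giving 50% growth inhibition.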

A2780 [2] = test: Resistance factor was determined as IC50 cisplatin-resistant/parent for human A2780 ovarian cell line; format: functional
How it was run: (§3)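 Resistance factor computed as IC50 in cisplatin-resistant line divided by IC50 in parent line, for the A2780/A2780cisR and CH1/CH1cisR pairs, from 96 h, 37 °C growth-inhibition assays against PBD-free controls.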

CH1 [3] = test: Concentration required to inhibit CH1cisR tumor cell growth when compared with control after incubation for 96 hr at 37 C; format: functional, cell-based; details: Homo sapiens; how it was run: as §2
CH1 [4] = test: Resistance factor was determined as IC50 cisplatin-resistant/parent for human CH1cisR tumor ovarian cell line; format: functional; how it was run: as §3
A2780 [5] = test: Concentration required to inhibit A2780cisR cell growth when compared with control after incubation for 96 h at 37 C; format: functional, cell-based; details: Homo sapiens; how it was run: as §2
Nucleic Acid [6] = test: In vitro induced thermal stabilization of duplex DNA melting after incubation with the compound (20 uM) at 37 C for 0 h; format: functional; details: Bos taurus; how it was run: as §1
CH1 [7] = test: Concentration required to inhibit CH1 tumor cell growth when compared with control after incubation for 96 hr at 37 C; format: functional, cell-based; details: Homo sapiens; how it was run: as §2
A2780 [8] = test: Concentration required to inhibit A2780 cell growth when compared with control after incubation for 96 hr at 37 C; format: functional, cell-based; details: Homo sapiens; how it was run: as §2
Nucleic Acid [9] = test: In vitro induced thermal stabilization of duplex DNA melting after incubation with the compound (20 uM) at 37 C for 18 h; format: functional; details: Bos taurus; how it was run: as §1
Nucleic Acid [10] = test: gIn vitro induced thermal stabilization of duplex DNA melting after incubation with the compound (20 uM) at 37 C for 0 h; format: functional; details: Bos taurus; how it was run: as §1
[11] = Activity in NCI standard hollow fibre assay after subcutaneous administration; format: functional
[12] = Activity in NCI standard hollow fibre assay after intraperitoneal administration; format: functional
[13] = Total activity in NCI standard hollow fibre assay; format: functional

Row | SMILES | ΔTm (Nucleic Acid [1]) | Concentration (SK-OV-3) | RF (A2780 [2]) | Concentration (CH1 [3]) | RF (CH1 [4]) | Concentration (A2780 [5]) | ΔTm (Nucleic Acid [6]) | Concentration (CH1 [7]) | Concentration (A2780 [8]) | ΔTm (Nucleic Acid [9]) | ΔTm (Nucleic Acid [10]) | Score [11] | Score [12] | Score [13]
1 | COc1cc2c(cc1OCCC(=O)N1CCc3ccccc31)N=C[C@@H]1CCCN1C2=O | 1 °C | 5.8 µM | 3.2 | 3 µM | 2 | 4.9 µM | 0.7 °C | 1.5 µM | 1.55 µM | 1.2 °C |  |  |  | 
2 | COc1cc2c(cc1OCCC(=O)N1CCCCC1)N=C[C@@H]1CCCN1C2=O | 0.9 °C | 23.5 µM | 4.5 | 7.9 µM | 1.6 | 14.5 µM | 0.8 °C | 4.9 µM | 3.2 µM | 1.2 °C |  |  |  | 
3 | COc1cc2c(cc1OCc1ccccc1)N=C[C@@H]1CCCN1C2=O | 0.4 °C | 0.46 µM | 2.8 | 0.145 µM | 1 | 0.48 µM | 0.2 °C | 0.145 µM | 0.17 µM | 0.4 °C |  |  |  | 
4 | COc1cc2c(cc1OCCC(=O)N1CCCC1)N=C[C@@H]1CCCN1C2=O | 0.9 °C | 5.4 µM | 2.9 | 1.85 µM | 1.3 | 4.3 µM |  | 1.4 µM | 1.5 µM | 1.2 °C | 0.5 °C |  |  | 
5 | COc1cc2c(cc1OC)C(=O)N1CCC[C@H]1C=N2 | 0.4 °C | 1.7 µM | 2.4 | 0.11 µM | 1.3 | 0.155 µM | 0.2 °C | 0.082 µM | 0.064 µM | 0.6 °C |  |  |  | 
6 | COc1cc2c(cc1OCCC(=O)N1Cc3ccccc3C1)N=C[C@@H]1CCCN1C2=O | 1.1 °C | 1.45 µM | 4 | 0.42 µM | 2 | 0.94 µM | 1 °C | 0.24 µM | 0.23 µM | 1.3 °C |  | 2 | 40 | 40
